For data set [1], the system named is Leishmania donovani. The experiment in a line: Antileishmanial activity against Leishmania donovani MHOM/IN/80/Dd8 promastigotes at 10 ug/ml after 72 hrs. Type of data set: functional. In a few lines:
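Promastigotes were transfected with firefly luciferase and kept in medium 199 with 10% foetal calf serum, penicillin/streptomycin and G418. Late-log cells (5×10⁵/well) were exposed for 72 h to serial dilutions (1–10 range) in DMSO, with DMSO controls. Luminescence was read with Steady-Glo. % inhibition = (N − n)×100/N, using mean RLU of control (N) and treated (n) wells.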

Data set [2] has as its system Leishmania donovani. The experiment in a line: Antileishmanial activity against Leishmania donovani MHOM/IN/80/Dd8 amastigotes infected in mouse J774A.1 cells after 72 hrs. In kind it is functional, organism-based. The conditions noted are these: MHOM/IN/80/Dd8, J774.A1, 72 h. In a few lines:
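J774A.1 macrophages (1.5×10⁴/well) were cultured in RPMI-1640 with 10% foetal calf serum at 37 °C in CO₂. After 24 h they were infected with stationary-phase luciferase-transfected promastigotes (2.25×10⁵/well), which transform into amastigotes. Test material (0.25–10 range) in complete medium was then applied for 72 h. Steady-Glo luminescence of treated wells was compared with untreated controls.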

A short description of data set [3]: Cytotoxicity against mouse J774A1 cells after 72 hrs by MTT assay. In kind it is cell-based, J774.A1. In short, it runs like this: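 J774A.1 cells were kept in RPMI with 10% foetal calf serum and gentamycin. Cells (1×10⁴/well) were exposed to graded concentrations diluted from DMSO stocks for 72 h at 37 °C in humidified CO₂. MTT (5 mg/ml stock in PBS) was added for 2 h, and formazan was dissolved in DMSO and read at 544 nm. CC50 was the concentration giving 50% viability loss versus medium-only cells, estimated by template.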
(In general: Tetrazolium assays rely on reduction of a dye to a coloured formazan, in cell work by metabolically active cells.)

Data set [4] is described as follows: (§1) Selectivity index, ratio of CC50 for mouse J774A1 cells to IC50 for Leishmania donovani MHOM/IN/80/Dd8 amastigotes. Type of data set: functional, J774.A1. In a few lines: (§2)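 Ratio of J774A.1 CC50 (MTT, 72 h) to IC50 from the luciferase assay on intracellular amastigotes in J774A.1 macrophages (72 h exposure).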
The test system of data set [5] is Leishmania donovani. Description: Antileishmanial activity against Leishmania donovani MHOM/IN/80/Dd8 amastigotes infected in golden hamster at 50 mg/kg, ip administered 5 times per day for 5 days. In kind it is functional. In short, it runs like this: (§3)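 Golden hamsters infected with L. donovani MHOM/IN/80/Dd8 were randomized into groups by parasite burden, 4–6 animals per sample. Intraperitoneal dosing began 2 days after biopsy. Post-treatment biopsy was taken on day 7 after the last dose, and amastigotes were counted by Giemsa staining. Percentage inhibition was calculated from actual and initial counts in treated animals and the fold increase in untreated controls.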

Data set [6] relates to Leishmania donovani. The experiment in a line: Antileishmanial activity against Leishmania donovani MHOM/IN/80/Dd8 promastigotes at […] after 72 hrs. Type of data set: functional, organism-based.
The next data set has as its system J774.A1. The data set is described as §1. In kind it is functional. In short, it runs like this:
as §2

For data set [7], the system named is Leishmania donovani. The experiment in a line: Antileishmanial activity against Leishmania donovani MHOM/IN/80/Dd8 amastigotes infected in golden hamster at 40 mg/kg, ip administered 5 times per day for 5 days. Set-up: dose 40 mg/kg. In kind it is functional, organism-based. In short, it runs like this: as §3
Data set [8] has as its system Leishmania donovani. Description: Antileishmanial activity against Leishmania donovani MHOM/IN/80/Dd8 promastigotes at 0.5 ug/ml after 72 hrs. Type of data set: functional.
Data set [9] deals with Leishmania donovani. The experiment in a line: Antileishmanial activity against Leishmania donovani MHOM/IN/80/Dd8 amastigotes infected in golden hamster at 20 mg/kg, ip administered 5 times per day for 5 days. Type of data set: functional. As to conditions: route intraperitoneal. In short, it runs like this: as §3

Converted amounts (≈) assume the structure as drawn. The source made the active and inactive calls. No cut-off for these calls is given here.

A word on the IC50: it is the concentration that gives 50% inhibition. As a reminder, the CC50 is the concentration that lowers cell viability or growth by half. High values mean lower toxicity to the cells, low ones greater toxicity to the cells.

Molecule `COc1ccc(-c2cc(SC)nc(Nc3nc(NCCCN4CCOCC4)nc(NCCCN4CCOCC4)n3)n2)cc1OC` displayed an Activity in the data set on Leishmania donovani [1] of 35.2%.
Same read-out and setting: for `COc1cc(-c2cc(NCCCN3CCOCC3)nc(N)n2)cc(OC)c1OC` the value was 46.9%; for `COc1cc(-c2cc(SC)nc(Nc3nc(NCCCN4CCOCC4)nc(NCCCN4CCOCC4)n3)n2)cc(OC)c1OC`, 75.2%.
For the molecule `COc1cc(-c2cc(SC)nc(Nc3nc(N4CCCCC4)nc(N4CCCCC4)n3)n2)cc(OC)c1OC`, the Activity in the data set on Leishmania donovani [1] is given as 90.8%; in the data set with Leishmania donovani [5] (route intraperitoneal), 56.58%. For the same molecule, the IC50 in the data set with Leishmania donovani [2] came out at 1.8 µg/mL (≈ 3.26 µM). In addition, it took 51.7 µg/mL (≈ 93.5 µM) to reach half-maximal cytotoxicity in data set [3] (CC50 at 72 h). For the same molecule, the “Ratio CC50/IC50” value in data set [4] is 28.7.
For sodium stibogluconate, the Activity with Leishmania donovani [6] turned out to be 40%; with Leishmania donovani [5], 48.5%; in the data set with Leishmania donovani [7], 92%. Also, in the data set with J774.A1, the Ratio CC50/IC50 is 5.53.
`CCN(CC)CCNc1cc(-c2cc(OC)c(OC)c(OC)c2)nc(N)n1`: the Activity with Leishmania donovani [1] worked out at 95.1%; in the data set on Leishmania donovani [5] (route intraperitoneal), 48.46%. The molecule further had a half-inhibitory concentration (IC50) with Leishmania donovani [2] of 5.12 µg/mL (≈ 13.6 µM). In [3], this molecule registered a cytotoxic concentration (CC50) at 72 h of 81.5 µg/mL (≈ 217 µM). For the same molecule, the “Ratio CC50/IC50” value in [4] was determined as 15.92.
In turn, `COc1ccc(-c2cc(SC)nc(Nc3nc(N4CCOCC4)nc(N4CCOCC4)n3)n2)cc1OC` came in with an Activity with Leishmania donovani [1] of 90.5%. Also, in the data set on Leishmania donovani [2], 9.68 µg/mL (≈ 18.4 µM) corresponded to half-maximal inhibition (IC50). This molecule gave a CC50 at 72 h in data set [3] of 23.9 µg/mL (≈ 45.3 µM). In addition, in data set [4], the “Ratio CC50/IC50” value turned out to be 2.46.
As to `N=C(N)c1ccc(OCCCCCOc2ccc(C(=N)N)cc2)cc1` [PENTAMIDINE], the Activity is 85% in the data set on Leishmania donovani [8] and 84.1% in the data set with Leishmania donovani [9]. For the same molecule, the half-maximal cytotoxic concentration (CC50) at 72 h in [3] came out at 31.3 µg/mL (≈ 92 µM).
In the case of `COc1ccc(-c2cc(SC)nc(Nc3nc(NC(C)C)nc(NC(C)C)n3)n2)cc1OC`, the outcome in the data set with Leishmania donovani [1] was inactive.
The same measure, in the same setting: the same measure for `COc1cc(-c2cc(N3CCN(C)CC3)nc(N)n2)cc(OC)c1OC`: 63.88%.
In the data set with Leishmania donovani [1], `CCN(CC)CCNc1nc(NCCN(CC)CC)nc(Nc2nc(SC)cc(-c3ccc(OC)c(OC)c3)n2)n1` had an Activity of 94.7%. The molecule also came in with a half-maximal inhibitory concentration (IC50) in the data set on Leishmania donovani [2] of 4.88 µg/mL (≈ 8.34 µM). The same molecule gave a cytotoxic concentration (CC50) at 72 h in data set [3] of 42 µg/mL (≈ 71.8 µM). Besides, in data set [4], the “Ratio CC50/IC50” value was found to be 8.6.
In the case of `CCN1CCN(c2nc(Nc3nc(SC)cc(-c4ccc(OC)c(OC)c4)n3)nc(N3CCN(CC)CC3)n2)CC1`, in the data set with Leishmania donovani [1], the result was inactive.
As for `CCCCNc1cc(-c2cc(OC)c(OC)c(OC)c2)nc(N)n1`, the Activity was found to be 84.4% in the data set with Leishmania donovani [1] and 54.1% in the data set with Leishmania donovani [5] (route intraperitoneal). Moreover, the half-maximal inhibitory concentration (IC50) in the data set with Leishmania donovani [2] is 4.99 µg/mL (≈ 15 µM). Further, the CC50 at 72 h in [3] came out at 49.9 µg/mL (≈ 150 µM). Moreover, in data set [4], the “Ratio CC50/IC50” value worked out at 10.
As to `COc1cc(-c2cc(SC)nc(Nc3nc(N4CCN(C)CC4)nc(N4CCN(C)CC4)n3)n2)cc(OC)c1OC`, in the data set with Leishmania donovani [1], the Activity came to 99.5%. Besides, the IC50 with Leishmania donovani [2] is 1.34 µg/mL (≈ 2.3 µM). In addition, in data set [3], the half-maximal cytotoxic concentration (CC50) at 72 h worked out at 16.5 µg/mL (≈ 28.4 µM). Also, the “Ratio CC50/IC50” value in [4] came to 12.34.
The matching figures for `COc1ccc(-c2cc(SC)nc(Nc3nc(N4CCN(C)CC4)nc(N4CCN(C)CC4)n3)n2)cc1OC`: 99.8%, 0.89 µg/mL (≈ 1.61 µM), 36.2 µg/mL (≈ 65.6 µM) and 40.71.
The matching figures for `COc1cc(-c2cc(SC)nc(Nc3nc(NC(C)C)nc(NC(C)C)n3)n2)cc(OC)c1OC`: 94.5%, 1.04 µg/mL (≈ 2.08 µM), 1.9 µg/mL (≈ 3.8 µM) and 1.82.
The matching figures for `COc1cc(-c2cc(SC)nc(Nc3nc(N4CCOCC4)nc(N4CCOCC4)n3)n2)cc(OC)c1OC`: 80.8%, 7.02 µg/mL (≈ 12.6 µM), 10.8 µg/mL (≈ 19.5 µM) and 1.54.
In the data set on Leishmania donovani [1], `COc1cc(-c2cc(N3CCOCC3)nc(N)n2)cc(OC)c1OC` came in with an Activity of 43.9%.
The same measure, in the same setting: the same measure for `CCCCNc1nc(NCCCC)nc(Nc2nc(SC)cc(-c3cc(OC)c(OC)c(OC)c3)n2)n1`: 75.5%; for `CCCCNc1nc(NCCCC)nc(Nc2nc(SC)cc(-c3ccc(OC)c(OC)c3)n2)n1`: 78.6%; for `COc1ccc(-c2cc(SC)nc(Nc3nc(NC(C)(C)C)nc(NC(C)(C)C)n3)n2)cc1OC`: “inactive”.
Turning to `COc1cc(-c2cc(N3CCCCC3)nc(N)n2)cc(OC)c1OC`, the Activity in the data set on Leishmania donovani [1] worked out at 88%. Besides, the IC50 with Leishmania donovani [2] came to 7.09 µg/mL (≈ 20.6 µM). Moreover, the midpoint of cytotoxicity in data set [3], the CC50 at 72 h, lay at 10.4 µg/mL (≈ 30.3 µM). Also, in data set [4], the “Ratio CC50/IC50” value stood at 1.47.
On to `CCN(CC)CCNc1nc(NCCN(CC)CC)nc(Nc2nc(SC)cc(-c3cc(OC)c(OC)c(OC)c3)n2)n1`, for which the result in the data set on Leishmania donovani [1] was inactive.
Molecule `CCCNc1nc(NCCC)nc(Nc2nc(SC)cc(-c3cc(OC)c(OC)c(OC)c3)n2)n1` showed an Activity in the data set on Leishmania donovani [1] of 86.7%. This molecule also gave a cytotoxic concentration (CC50) at 72 h in data set [3] of 1.46 µg/mL (≈ 2.92 µM).
For `CCCNc1nc(NCCC)nc(Nc2nc(SC)cc(-c3ccc(OC)c(OC)c3)n2)n1`, the Activity with Leishmania donovani [1] is given as 85.6%. In addition, in the data set with Leishmania donovani [2], the 50% inhibitory concentration (IC50) turned out to be 2.27 µg/mL (≈ 4.82 µM). In data set [3], this molecule yielded a 50% cytotoxic concentration (CC50) at 72 h of 14.3 µg/mL (≈ 30.5 µM). Also, in data set [4], the “Ratio CC50/IC50” value is recorded as 6.31.
The matching figures for `CCN1CCN(c2nc(Nc3nc(SC)cc(-c4cc(OC)c(OC)c(OC)c4)n3)nc(N3CCN(CC)CC3)n2)CC1`: 100%, 4.56 µg/mL (≈ 7.47 µM), 27.4 µg/mL (≈ 44.8 µM) and 6.
`COc1ccc(-c2cc(SC)nc(Nc3nc(N4CCCCC4)nc(N4CCCCC4)n3)n2)cc1OC` showed an Activity in the data set on Leishmania donovani [1] of 53.8%.
The same measure, in the same setting: for `COc1cc(-c2cc(SC)nc(Nc3nc(NCCN4CCOCC4)nc(NCCN4CCOCC4)n3)n2)cc(OC)c1OC` the value was 42.5%.
As to `COc1cc(-c2cc(SC)nc(Nc3nc(NC(C)(C)C)nc(NC(C)(C)C)n3)n2)cc(OC)c1OC`, the Activity with Leishmania donovani [1] turned out to be 95.8%. In the data set with Leishmania donovani [2], this molecule gave a 50% inhibitory concentration (IC50) of 2.97 µg/mL (≈ 5.62 µM). For the same molecule, the cytotoxic concentration (CC50) at 72 h in data set [3] was 9.8 µg/mL (≈ 18.5 µM). Also, the “Ratio CC50/IC50” value in [4] amounted to 3.29.
`COc1cc(-c2cc(NCCN3CCOCC3)nc(N)n2)cc(OC)c1OC` showed an Activity with Leishmania donovani [1] of 68.5%.
Same read-out and setting: the same measure for `COc1ccc(-c2cc(SC)nc(Nc3nc(NCCN4CCOCC4)nc(NCCN4CCOCC4)n3)n2)cc1OC`: “inactive”.

For the origin of these results see ChEMBL document CHEMBL1158391, “Synthesis and antileishmanial activity of novel 2,4,6-trisubstituted pyrimidines and 1,3,5-triazines” (Eur J Med Chem, 2009).
